# NFkB transloc inh – blocks IL-1B driven NFkB nuclear translocation in HUVEC cells; 0.43% of 94,000 active; HUVEC IL-1B NFkB p65 nuclear translocation imaging; inhibition, % at 2 µM;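 active means inhibition above about 30% together with a positive call from visual inspection of the well image, limit read from the data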;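 further: nuclear over cytoplasmic p65 intensity ratio measured by imaging; 0% = IL-1B stimulated DMSO wells and 100% = unstimulated DMSO wells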
# FAK inh – FAK (human) kinase inhibition; AID 727; 0.84% of 97,000 active; Q05397; inhibition, %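 (tested at 7 µM)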; biochemical FAK kinase activity assay; in the data active means inhibition above about 19%;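 further: 0% = DMSO and 100% = reference compound high control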
# Measles CPE – protection of cells from measles virus. 1.5% of 140,000 active. AID 841. protection (pct of control), % at 4 µM. Measles virus-infected cells, CPE protection, absorbance; in the data active means protection mostly above about 24%, no sharp cut-off; inactive means mostly below about 26%
# IL1B NFkB pot – enhances IL-1B driven NFkB nuclear translocation | 0.3% of 94,000 active | activation, % at 2 µM | HUVEC IL-1B NFkB p65 nuclear translocation imaging;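 active means activation above 40%, about the mean plus 3 SD, also judged a hit on visual image review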;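 further: percent activation is computed from the nuclear over cytoplasmic p65 intensity ratio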
# Rev-RRE block – HIV Rev-RRE protein-RNA interaction inhibition; P05866; Rev peptide-RRE RNA binding, FRET; inhibition, % at 8 µM; 0.79% of 97,000 active; AID 704;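 active means inhibition above the screen-wide mean plus 3 SD, cut at about 35% in these data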;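 further: 0% = median DMSO wells and 100% = median Neomycin B control wells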
# Target sequence (P05866 whole entry, looked up): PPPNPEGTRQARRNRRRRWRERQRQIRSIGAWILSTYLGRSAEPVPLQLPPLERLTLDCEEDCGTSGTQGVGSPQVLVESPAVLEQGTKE
#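 System: Cy5-labelled duplex RRE RNA binding fluorescein-labelled HIV Rev peptide; Signal: fluorescein-to-Cy5 FRET, 480 nm excitation; Also added: labelled Rev peptide; Compound: one concentration, 8 µM nominal; Buffer or medium: HEPES pH 7.5 salt buffer with EDTA; Read-out: % inhibition of FRET ratio versus controls; Schedule: 5 min preincubation and 15 min binding, 25 °C.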
# HUVEC tox IL1B – HUVEC cytotoxicity counter-screen, IL-1B stimulated; 0.41% of 94,000 active; cell count reduction, % at 2 µM; AID 845; HUVEC cell count loss, Hoechst imaging;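 active means cell count reduction more than 3 SD above the screen-wide mean, cut at about 70% in these data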;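 further: normalized per plate to untreated control cells as the no-loss baseline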
# * hit, by the source's call; . = no result given; [ ] = another dose, or the depositor's remark. Compounds with a hit are over-represented: about 3.3% of the library has one in this group of screens.
SMILES,NFkB transloc inh,FAK inh,Measles CPE,IL1B NFkB pot,Rev-RRE block,HUVEC tox IL1B
COCCCNC(=O)c1sc2ncnc(N3CCc4ccccc4C3)c2c1C,.,23*,2,.,8,.
Cc1ccc2nc3sc(C(=O)NCc4ccco4)c(N)c3cc2c1,-6,3,33,6,37*,-10
N#C/C(=C/c1ccc(N2CCCC2)c([N+](=O)[O-])c1)c1nc2ccccc2[nH]1,12,12,20,-12,45*,-2
CC(C)c1ccc(NC(=O)c2snc3ccc(Cl)cc23)cc1,.,.,15,.,.,.
CCCCC(=O)NC1(C(F)(F)F)C(=O)N(CC(C)C)C2=C1C(=O)CC(C)(C)C2 (stereo not given),3,-7,7,-3,-4,-23
C=CCn1c(SCC(C)=O)nnc1-c1cc(-c2ccccc2)sc1N,-3,2,14,3,3,-2
c1ccc(CNc2ncnc3nc[nH]c23)cc1,-5,5,31,5,-2,-1
O=C(CSc1cccc(C(F)(F)F)c1)Nc1cc(S(=O)(=O)N2CCCC2)ccc1Cl,.,.,5,.,.,.
CCn1nc(-c2ccccc2)c2nc3ccccc3nc21,8,2,16,-8,90*[fluorescence artefact?],-54
COc1ccc(N=NC2=C(O)CC(C)(C)CC2=O)c(OC)c1,-6,-2,3,6,59*,-23
CC(NC(=O)NC(N)=O)(C(F)(F)F)C(F)(F)F,-41,-4,13,41*,2,-25
CC(C)c1ccc(-c2c(C#N)c(N)nc(SCC(=O)N3CCCCCC3)c2C#N)cc1,-5,-10,13,5,11,-26
CCOc1ccc(OCc2ccc(C(=O)NCC3CCCO3)o2)cc1 (stereo not given),-9,-1,3,9,-2,0
C=C1N(c2ccccc2)C(=O)OC1(C)C,.,.,22,.,.,.
CCC(=O)Nc1cc(C(=O)OCc2ccc(C(=O)Oc3ccccc3)cc2)ccc1C,.,.,9,.,.,.
CCOc1ccc(C2C(C(=O)c3ccc(C)o3)=C(O)C(=O)N2CCN2CCOCC2)cc1OC (stereo not given),20,3,12,-19,17,8
CCN(CC)C(=O)N1c2ccccc2C=Cc2ccccc21,-8,9,57*,8,5,-4
CCN(Cc1cc(=O)n2ccsc2n1)c1cccc2ccccc12,.,.,3,.,.,.
COc1cccc(N2C(=O)C(Cc3c[nH]c4ccccc34)NC2=S)c1 (stereo not given),.,.,25,.,.,.
Cc1ccc(S(=O)(=O)N2CCN(CC(=O)N/N=C/c3ccco3)CC2)cc1,.,.,10,.,.,.
O=C(Nc1nccs1)c1cc(-c2ccccc2)nc2ccccc12,.,.,40*,.,.,.
COc1cccc(OC)c1C(=O)Nc1ccccc1N1CCCC1,-16,-3,2,16,1,-17
CCOC(=O)C(Cc1ccccc1)NC(C)=O (stereo not given),16,0,5,-16,7,92*
CCOc1ccc(/C=N/NC(=O)c2cc(-c3ccco3)nc3ccccc23)cc1,.,.,6,.,.,.
CN(C(=O)c1cccnc1)c1nnc(-c2cnccn2)s1,-14,1,3,14,6,-22
SMILES,NFkB transloc inh,FAK inh,Measles CPE,IL1B NFkB pot,Rev-RRE block,HUVEC tox IL1B
Cc1ccc(C(=O)N2NC(c3ccc(F)cc3)C3C(=O)N(c4ccc(C)c(C)c4)C(=O)C32)cc1 (stereo not given),.,.,6,.,.,.
CCOC(=O)C(C)n1nc(/C=C/c2ccccc2)ccc1=O (stereo not given),-2,7,88*,2,9,12
Cc1ccc(C(=O)Nc2ccc(O)cc2C(=O)O)cc1C,-119,0,4,119*,7,8
CC(C)CC(=O)Nc1ccc(C(=O)Cn2nc(C(=O)O)c3ccccc3c2=O)cc1,6,0,31*,-6,3,-2
COc1cccc(C2CC(c3ccc(C)cc3)Nc3nc(N)nn32)c1 (stereo not given),.,.,40*,.,.,.
COc1ccc(CSc2nnc(C)n2N)cc1,12,1,12,-12,47*,-10
CCc1ccc(N(C(=O)c2csnn2)C(C(=O)NCc2ccccc2)c2ccco2)cc1 (stereo not given),-5,1,35*,5,3,-16
Cn1c(-c2c(N)n(CCCc3ccccc3)c3nc4ccccc4nc23)nc2ccccc21,10,-1,0,-10,45*,10
COc1ccc(C(=O)Nc2cccc(-c3cc4ccccc4oc3=O)c2)cc1[N+](=O)[O-],.,.,5,.,.,.
CCCCCCCC(=O)OCC(O)CO (stereo not given),.,.,91*,.,.,.
O=S(=O)(c1ccc(S(=O)(=O)N2CCCC2)cc1)N1CCCCCC1,-15,-3,14,15,21,-34
